From PubChem BioAssay
CDK5 inh: CDK5/p35 (human) kinase inhibition; Q00535+Q15078; Recombinant CDK5/p35, ADP-Glo luminescence, 60 min; inhibition, % at 10 µM; actives 0.01% (n = 330,000);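 active = highest replicate inhibition of at least 50% and at least 75% of replicates reaching 50%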
GSK3B inh: human GSK3beta kinase inhibition. P49841. GST-GSK3beta kinase, ADP-Glo luminescence, 60 min; active compounds read low. activity score (negative = inhibition), % at 10 µM. actives 0.038% (n = 300,000). AID 2097;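 active = more than half of replicate wells score below -50%, meaning over 50% inhibition versus plate controls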
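Test system: GST-tagged human GSK3beta kinase, cell-free; evaluation: activity score scaled between in-plate DMSO and GW8510 controls; measured by: ADP-Glo luminescence; incubation: 60 min reaction, RT; benchmarks: DMSO and 20 µM GW8510; reagent: peptide substrate plus 25 µM ATP (final); medium: Tris/MgCl2 kinase buffer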
DYRK1A inh: Dyrk1A (rat) kinase inhibition; actives 0.43% (n = 310,000); inhibition, % at 12.5 µM; ADP-Glo luminescence, NFATc1 peptide; in the data active = inhibition above about 50%
GSK3 alpha inh: human GSK-3 alpha kinase inhibition. AID 2650. actives 0.1% (n = 320,000). ADP-Glo luminescence, 60 min. inhibition, % at 10 µM. P49840;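 active = more than half of replicates show inhibition above 20%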;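 note: GST-tagged GSK-3 alpha with peptide substrate and 25 µM ATP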
STK33 kinase inh: blocks human STK33 kinase activity | Q9BYT3 | purified STK33, MBP phosphorylation, ADP-Glo luminescence | inhibition, % at 10 µM | actives 0.073% (n = 320,000) | AID 2661;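 active = inhibition at or above 25%, using the most active replicate where run in duplicate; inactive = inhibition below 25%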
Target sequence (Q9BYT3 whole entry, looked up): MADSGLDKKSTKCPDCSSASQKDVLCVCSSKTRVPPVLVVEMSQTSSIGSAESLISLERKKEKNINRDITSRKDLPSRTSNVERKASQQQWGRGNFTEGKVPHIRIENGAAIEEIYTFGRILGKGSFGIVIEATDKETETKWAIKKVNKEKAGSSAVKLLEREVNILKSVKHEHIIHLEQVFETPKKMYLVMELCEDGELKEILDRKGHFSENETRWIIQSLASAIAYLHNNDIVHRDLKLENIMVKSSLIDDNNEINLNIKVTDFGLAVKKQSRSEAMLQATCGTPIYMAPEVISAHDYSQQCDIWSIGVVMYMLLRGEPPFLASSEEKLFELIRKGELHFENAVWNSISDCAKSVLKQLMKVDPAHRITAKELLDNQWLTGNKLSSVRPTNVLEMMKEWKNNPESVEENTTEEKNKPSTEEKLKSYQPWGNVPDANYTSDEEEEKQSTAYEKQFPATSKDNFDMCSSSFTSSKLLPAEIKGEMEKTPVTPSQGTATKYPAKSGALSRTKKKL
Each line names hits and unclear results; the compound was inactive in the other large screens. The entries come from a sample that favours hits as a whole.

O=[N+]([O-])c1cccc(S(=O)(=O)NCc2ccncc2)c1	none
CN(C)/C=C/C(=O)c1ccc2noc(-c3ccccc3)c2c1	STK33 kinase inh 45
COC(=O)Nc1ccc(S(=O)(=O)NC2CCCCC2)cc1	none
COc1ccc(C(=O)OCC(=O)N(C)C2CCS(=O)(=O)C2)cc1Br (centres undefined)	none (no result: GSK3B inh)
O=C(O)c1ccc(Nc2nc(-c3cccnc3)nc3ccccc23)cc1	GSK3 alpha inh 61 (no result: CDK5 inh, DYRK1A inh)
O=C(Nc1nnc(-c2ccco2)o1)c1ccc([N+](=O)[O-])s1	none (no result: DYRK1A inh)
Cc1ccc(NC(=O)c2cccc(C(=O)Nc3ccc(C)cc3C(=O)O)c2)c(C(=O)O)c1	STK33 kinase inh 37
CCn1c2ccc(/C(C)=N\O)cc2c2cc(/C(C)=N\O)ccc21	STK33 kinase inh 37
CCOc1ccc(NS(=O)(=O)c2ccc(C(=O)N(C)Cc3cccc(OC)c3OC)cc2)cc1	none
COc1cc(C)c2c(c1C=O)Oc1c(c(C)c(O)c3c1C(O)OC3=O)OC2=O (centres undefined)	STK33 kinase inh 44
CCN1C(=O)CC(c2ccccc2)N(C2CCCC2)c2nc(Nc3ccc(C(=O)NC4CCN(C)CC4)cc3OC)ncc21 (centres undefined)	STK33 kinase inh 47 (no result: GSK3B inh)
CCCn1c(NC(=O)c2ccccc2)nc2ccccc21	none
CCOC(=O)C1CCCCN1C(=O)CCc1nnc(-c2ccc3c(c2)OCO3)o1 (centres undefined)	none
COc1cc(/C=C/C(=O)CC(=O)/C=C/c2ccc(O)c(OC)c2)ccc1O	STK33 kinase inh 64
C=CC(=O)Nc1ccc(CN2C(=O)N(c3c(Cl)c(OC)cc(OC)c3Cl)Cc3cnc(NCCCCN(CC)CC)nc32)cc1	STK33 kinase inh 80 (no result: GSK3B inh)
COc1cc(F)c(C2=CC(=O)C[C@H](c3ccc(Cl)cc3)C2)cc1F	none (no result: GSK3B inh)
COc1cc(/C=N/N=C2/C(=O)Nc3ccccc32)ccc1O	STK33 kinase inh 38
COc1ccc(Nc2nc(N)c([N+](=O)[O-])c(NCc3ccccc3)n2)cc1	none
CCn1c(=S)sc2c(=O)n(CC(=O)Nc3cccc(OC)c3)c(C)nc21	none
OC(COc1ccc(F)cc1Cl)CN1CCC(Cc2ccccc2)CC1 (centres undefined)	DYRK1A inh 51
COc1ccc(Nc2nc(N)c([N+](=O)[O-])c(NCCO)n2)cc1	GSK3B inh -53, GSK3 alpha inh 75 (no result: CDK5 inh, DYRK1A inh)
COc1ccc2occ(C(=O)c3coc4ccc(O)c(CN(C)C)c34)c2c1	GSK3B inh -68, GSK3 alpha inh 85
Nc1cccc(-c2c[nH]c3ncc(-c4cccnc4)cc23)c1	DYRK1A inh 77 (no result: GSK3B inh, GSK3 alpha inh, STK33 kinase inh)
Nc1nc(Nc2cccc(Cl)c2)nc(NCCO)c1[N+](=O)[O-]	CDK5 inh 58, GSK3B inh -50, GSK3 alpha inh 73
N#C/C(=C(/O)c1ccco1)c1nc2ccccc2[nH]1	STK33 kinase inh 29
Cc1[nH]nc2c1C(c1ccc(F)cc1)C1=C(CC(C)(C)CC1=O)N2 (centres undefined)	GSK3B inh -56 (no result: STK33 kinase inh)
CCN(CC)c1ccc(C=C2SC(=S)NC2=O)cc1	none (no result: GSK3B inh, DYRK1A inh, GSK3 alpha inh, STK33 kinase inh)
CCCCN(C(=O)C(C)Oc1ccc(Br)cc1)c1c(N)n(CC(C)C)c(=O)[nH]c1=O (centres undefined)	none (no result: GSK3B inh)
CCSc1nc(N2CCOCC2)c2c(c1C#N)CCCC2	STK33 kinase inh 31
CCn1c(SCC(=O)Nc2nccs2)nnc1C1CC1	none
Cc1ccsc1C1C2=C(CC(C)(C)CC2=O)Nc2ncnn21 (centres undefined)	GSK3 alpha inh 63
CCOc1cc(/C=C(\C#N)c2[nH]nc(N)c2C#N)ccc1O	STK33 kinase inh 35
O=C(COc1cccc2cccnc12)N/N=C/c1ccc(O)cc1	GSK3 alpha inh 56
CC1(C)Cc2c(sc3c2C2=NCCN2C=N3)CS1	GSK3 alpha inh 54
Cn1c(=O)c2[nH]c(CCNC(=O)c3ccccc3)nc2n(C)c1=O	none (no result: GSK3B inh, GSK3 alpha inh, STK33 kinase inh)
CC1CCC(NC(=O)C2CCC(CNS(=O)(=O)c3cccc4cccnc34)CC2)CC1 (centres undefined)	none
CCC(C)Nc1nc(N)c([N+](=O)[O-])c(Nc2ccccc2OC)n1 (centres undefined)	GSK3B inh -55, GSK3 alpha inh 66
O=C(NNCc1ccccc1)c1ccccn1	none (no result: GSK3B inh, GSK3 alpha inh, STK33 kinase inh)
CC(=O)Oc1ccc2ccccc2c1C(NC(=O)Cc1ccccc1)c1ccc(Cl)cc1 (centres undefined)	none
O=C(Nc1cc(C(=O)Nc2ccccc2C(=O)O)cc(C(=O)Nc2ccccc2C(=O)O)c1)c1ccccc1	STK33 kinase inh 49
O=C(Nc1nnc(CSCc2ccc(F)cc2)s1)c1cccc([N+](=O)[O-])c1	DYRK1A inh 53
COc1cc2cccc(OC)c(=O)c2c(O)c1OC	none
CCOc1ccc(-n2c(=O)[nH]cc(C(=O)Nc3ccc(OC)c(OC)c3)c2=O)cc1	none
Cc1c(C#N)c(O)[nH]c(=O)c1N=Nc1ccc(S(N)(=O)=O)cc1	GSK3B inh -76, GSK3 alpha inh 79
CCOC(=O)C1=C(C)Nc2ncnn2C1c1cccs1 (centres undefined)	none (no result: GSK3 alpha inh)
CCCCNCC1C(Oc2ccc(Cl)cc2)C(=O)N1c1ccccc1C (centres undefined)	none
CC(C)(C)NCC(=Cc1ccccc1)C(=O)c1ccccc1	none (no result: GSK3B inh, DYRK1A inh, GSK3 alpha inh, STK33 kinase inh)
CN(C)C=NC(=O)/C(C#N)=C1\CCc2ccccc2N1	GSK3 alpha inh 52
Cc1ccc(SCC(=O)Nc2ccc3c(c2)C(=O)NC3=O)cc1	none
COc1cc(CCC(=O)NCCc2ccc(F)cc2)cc(OC)c1OC	none
COc1ccccc1NC(=O)Nc1cnccn1	none
CC(=O)c1ccc2noc(-c3ccccc3)c2c1	none
Cc1cc2[nH]c(=O)c(=O)[nH]c2cc1S(=O)(=O)NC1CCCCC1C (centres undefined)	DYRK1A inh 57
COc1ccc(/C=C(\C#N)C(=O)N=CN(C)C)cc1	none (no result: GSK3 alpha inh)
Cc1cccc(Nc2nc(N)c([N+](=O)[O-])c(NCc3ccco3)n2)c1	none
CCn1c2ccccc2c2cc(/C=N/n3cnnc3)ccc21	none
CC(C)(C)C(=O)NNC(=O)C1CC1(c1ccccc1)c1ccccc1 (centres undefined)	none
CCOc1ccc(-c2ccc(SCC(=O)Nc3nnc(CC)s3)nn2)cc1	none
O=C(NCc1ccco1)c1sc2cc(Cl)ccc2c1Cl	none
Cc1ccc(S(=O)(=O)N2CCOCC2)cc1C(=O)NCCc1ccc(Cl)cc1	none (no result: GSK3B inh)
CCN(CC(=O)Nc1c(F)cccc1F)C(=O)/C=C/c1ccc2c(c1)OCO2	none
COc1cccc(-c2nc(NCCN3CCOCC3)c3ccccc3n2)c1O	none
Cc1cc(OCC(=O)Nc2ccccc2C)no1	none (no result: GSK3B inh)
CN(Cc1nc2c(s1)CCCC2)C(=O)CCc1nnc(-c2ccc3c(c2)OCO3)o1	GSK3 alpha inh 58
O=C(COc1ccccc1[N+](=O)[O-])N/N=C/c1ccc(O)cc1	GSK3B inh -51 (no result: GSK3 alpha inh, STK33 kinase inh)
COc1ccc(OC)c(C(=O)c2coc3ccc(O)c(CN(C)C)c23)c1	none
Cc1cc2nc(-c3ccc[nH]c3=O)[nH]c2cc1C	GSK3 alpha inh 61
O=C(Nc1ncc([N+](=O)[O-])s1)C1CCN(S(=O)(=O)c2cnc[nH]2)CC1	GSK3 alpha inh 51
O=C(O)c1ccc(NC2=C/C(=N/S(=O)(=O)c3ccccc3)c3ccccc3C2=O)cc1	DYRK1A inh 80 (no result: GSK3B inh, GSK3 alpha inh, STK33 kinase inh)
COc1cc(/C=N/NC(=O)c2sc(N)c(C#N)c2C)ccc1O	GSK3 alpha inh 65
Oc1ccccc1/C=N/n1c(COc2ccccc2)n[nH]c1=S	none
